pEC50, pIC50: −log10 of the molar value. Activity calls are given as the source filed them. No cut-off for these calls is given here.

Experiment [1] has as its target Delta-aminolevulinic acid dehydratase (Pseudomonas aeruginosa (strain ATCC 15692 / PAO1 / 1C / PRS 101 / LMG12228)) (UniProt Q59643). The experiment can be described thus: Stimulation of Pseudomonas aeruginosa PAO1 recombinant PBGS assessed as stabilization of dimeric form at 8 to 2000 uM by nondenaturing PAGE analysis in presence of Mg2+ and K+. A digest of the protocol: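 PaPBGS (3 μg) preincubated 20 min at 37 °C in assay buffer with 1 mM Mg2+, 100 mM K+ and wALADin1, no 5-ALA. Run on 7.5% nondenaturing PAGE at 4 °C for 15–20 h. Coomassie for oligomer state; in-gel activity with 500 μM 5-ALA stained with Ehrlich's reagent.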

For experiment [2] the target is unchanged. In words: Activation of Pseudomonas aeruginosa PAO1 recombinant PBGS using 0.2 mM 5-ALA as substrate at 10 to 10000 uM at pH 7.5 by buffer scan assay in presence of 10 mM MgCl2.
For experiment [3] the target is unchanged. The experiment can be described thus: Stimulation of Pseudomonas aeruginosa PAO1 recombinant PBGS using 5-ALA as substrate relative to control. A digest of the protocol:
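His-tagged PaPBGS at 150 nM subunit in 100 mM Tris-HCl pH 8.0 with 1 mM MgCl2, 100 mM KCl and 0.2 mM 5-ALA, 10 min at 36 °C, with turnover at most 30%. Porphobilinogen read with Ehrlich's reagent. Activity normalized to 6.7% DMSO control as 100%. EC50 from variable-slope agonist fit.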

The target of experiment [4] is T1, Delta-aminolevulinic acid dehydratase (Escherichia coli (strain K12)) (UniProt P0ACB2).
T1 sequence (whole entry): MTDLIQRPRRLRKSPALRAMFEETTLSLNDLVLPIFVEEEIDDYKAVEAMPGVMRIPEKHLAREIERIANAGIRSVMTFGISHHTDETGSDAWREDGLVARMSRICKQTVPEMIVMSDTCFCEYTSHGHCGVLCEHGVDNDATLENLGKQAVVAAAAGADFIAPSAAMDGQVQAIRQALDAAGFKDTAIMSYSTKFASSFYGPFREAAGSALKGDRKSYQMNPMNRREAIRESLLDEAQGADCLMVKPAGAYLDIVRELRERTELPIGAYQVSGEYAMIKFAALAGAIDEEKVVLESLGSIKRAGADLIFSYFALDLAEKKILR
In words: Stimulation of Escherichia coli recombinant PBGS using 5-ALA as substrate relative to control. A digest of the protocol:
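E. coli PBGS at 200 nM subunit in 100 mM BTP-HCl pH 8.1 with 1 mM MgCl2, 10 μM ZnCl2, 5 mM DTT and 0.2 mM 5-ALA, 10 min at 36 °C. Porphobilinogen detected with Ehrlich's reagent. EC50 by log(agonist) vs response variable-slope fit.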

The target of experiment [5] is Delta-aminolevulinic acid dehydratase (Pseudomonas aeruginosa (strain ATCC 15692 / PAO1 / 1C / PRS 101 / LMG12228)) (UniProt Q59643). The experiment can be described thus: Binding affinity to Pseudomonas aeruginosa PAO1 recombinant PBGS at 100 to 500 uM by thermal shift assay in presence of KCl.
For experiment [6] the target is unchanged. In words: Binding affinity to Pseudomonas aeruginosa PAO1 recombinant PBGS at 100 to 500 uM by thermal shift assay.
Experiment [7] shares this target. In words: Inhibition of Pseudomonas aeruginosa PAO1 recombinant PBGS using 0.2 mM 5-ALA as substrate at 10 to 10000 uM at pH 7.5 by buffer scan assay in presence of 1 mM MgCl2.
For experiment [8] the target is unchanged. In words: Inhibition of Pseudomonas aeruginosa PAO1 recombinant PBGS using 0.2 mM 5-ALA as substrate at 50 to 200 uM at pH 7.5 in presence of KCl by buffer scan assay.
The target of experiment [9] is Delta-aminolevulinic acid dehydratase (Yersinia enterocolitica W22703) (UniProt F4MUJ9). In words: Stimulation of Yersinia enterocolitica recombinant PBGS expressed in Escherichia coli using 5-ALA as substrate relative to control. The essentials: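 Y. enterocolitica PBGS, expressed in E. coli from pET3, at 150 nM subunit in 100 mM BTP-HCl pH 8.0 with 1 mM MgCl2, 5 mM DTT, 100 mM KCl and 0.2 mM 5-ALA, 10 min at 36 °C. Porphobilinogen read with Ehrlich's reagent. Activity normalized to 6.7% DMSO control as 100%. EC50 from variable-slope agonist fit.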

For experiment [10], the target named is Delta-aminolevulinic acid dehydratase (Pseudomonas aeruginosa (strain ATCC 15692 / PAO1 / 1C / PRS 101 / LMG12228)) (UniProt Q59643). The experiment can be described thus: Stimulation of Pseudomonas aeruginosa PAO1 recombinant PBGS using 5 mM 5-ALA as substrate assessed as increase in Vmax at 10 to 10000 uM at pH 8 by buffer scan assay in presence of MgCl2. A digest of the protocol:
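Mg2+ or substrate response curves recorded with and without wALADin1; VMAX, KM and Mg2+ affinity derived from the fits.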

Experiment [11] is described as follows: Stimulation of Toxoplasma gondii recombinant PBGS using 5-ALA as substrate. The essentials: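 T. gondii PBGS, expressed from pET-21b in BL21 E. coli and purified, at 250 nM subunit in 100 mM Tris-HCl pH 8.0 with 1 mM MgCl2, 5 mM DTT and 0.2 mM 5-ALA, 20 min at 36 °C. Porphobilinogen detected with Ehrlich's reagent. Activity normalized to 6.7% DMSO control. EC50 by variable-slope agonist fit.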

Experiment [12] deals with Delta-aminolevulinic acid dehydratase (Pseudomonas aeruginosa (strain ATCC 15692 / PAO1 / 1C / PRS 101 / LMG12228)) (UniProt Q59643). In words: Inhibition of Pseudomonas aeruginosa PAO1 recombinant PBGS using 0.2 mM 5-ALA as substrate assessed as […] at 50 to 200 uM at pH 7.5 by buffer scan assay in presence of 1 mM MgCl2 and 1 to 1000 mM KCl.
Experiment [13] addresses Delta-aminolevulinic acid dehydratase (Yersinia enterocolitica W22703) (UniProt F4MUJ9). In words: Stimulation of Yersinia enterocolitica recombinant PBGS expressed in Escherichia coli using 5-ALA as substrate at 10 to 1000 uM at pH 8 in presence of MgCl2 and KCl.
Experiment [14] addresses Delta-aminolevulinic acid dehydratase (Pseudomonas aeruginosa (strain ATCC 15692 / PAO1 / 1C / PRS 101 / LMG12228), UniProt Q59643). In words: Inhibition of Pseudomonas aeruginosa PAO1 recombinant PBGS using 5-ALA as substrate. The essentials:
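Turnover kept at or below 30%. Porphobilinogen measured with Ehrlich's reagent. IC50 by variable-slope fit of activity normalized to DMSO control.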

The target of experiment [15] is Delta-aminolevulinic acid dehydratase (Yersinia enterocolitica W22703) (UniProt F4MUJ9). In words: Inhibition of Yersinia enterocolitica recombinant PBGS expressed in Escherichia coli using 5-ALA as substrate at 50 to 200 uM at pH 7 to 8.5 by buffer scan assay.
Experiment [16] has as its target Delta-aminolevulinic acid dehydratase (Pseudomonas aeruginosa (strain ATCC 15692 / PAO1 / 1C / PRS 101 / LMG12228)) (UniProt Q59643). In words: Inhibition of Pseudomonas aeruginosa PAO1 recombinant PBGS using 0.2 mM 5-ALA as substrate at 50 to 200 uM at low pH by buffer scan assay.
Experiment [17] addresses Delta-aminolevulinic acid dehydratase (Yersinia enterocolitica W22703) (UniProt F4MUJ9). The experiment can be described thus: Stimulation of Yersinia enterocolitica recombinant PBGS expressed in Escherichia coli using 5-ALA as substrate at 10 to 1000 uM at pH 8 in presence of 0.1 to 10000 uM MgCl2.

Chain of Delta-aminolevulinic acid dehydratase (Yersinia enterocolitica W22703) (F4MUJ9 as listed by the source): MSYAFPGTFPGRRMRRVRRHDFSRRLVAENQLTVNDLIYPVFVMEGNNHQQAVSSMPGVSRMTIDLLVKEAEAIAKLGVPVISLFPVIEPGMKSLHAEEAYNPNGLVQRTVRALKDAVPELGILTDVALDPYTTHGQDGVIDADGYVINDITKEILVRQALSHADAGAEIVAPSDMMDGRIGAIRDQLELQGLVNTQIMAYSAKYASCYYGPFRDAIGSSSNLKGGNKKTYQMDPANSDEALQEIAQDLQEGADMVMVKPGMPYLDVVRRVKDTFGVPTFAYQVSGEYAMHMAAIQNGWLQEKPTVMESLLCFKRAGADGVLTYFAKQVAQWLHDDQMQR
Chain of Delta-aminolevulinic acid dehydratase (Pseudomonas aeruginosa (strain ATCC 15692 / PAO1 / 1C / PRS 101 / LMG12228)) (Q59643 whole entry): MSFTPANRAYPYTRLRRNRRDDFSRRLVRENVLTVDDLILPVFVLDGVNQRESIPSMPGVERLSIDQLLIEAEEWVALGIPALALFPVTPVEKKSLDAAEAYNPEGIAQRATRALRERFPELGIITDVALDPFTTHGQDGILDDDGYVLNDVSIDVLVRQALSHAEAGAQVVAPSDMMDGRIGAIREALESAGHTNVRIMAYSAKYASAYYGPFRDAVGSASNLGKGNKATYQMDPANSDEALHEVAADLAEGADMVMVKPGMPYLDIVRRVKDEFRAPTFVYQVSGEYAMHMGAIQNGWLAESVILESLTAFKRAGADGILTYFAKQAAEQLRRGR
Chain of Delta-aminolevulinic acid dehydratase (Q59643 whole entry): as above

Take `O=C(O)c1ccc2c(c1)nc(CCNC(=O)c1cccs1)n2Cc1cccc(C(F)(F)F)c1`: the outcome in experiment [1] was inactive. Besides, the outcome in [2], in [5], in experiment [6], in experiment [10], in [13] and in experiment [17] was Active. Moreover, the results for the Smax in [3], in experiment [4] and in experiment [9] were 123%, 120% and 152%, respectively. Also, the inhibition entry in [7], in experiment [8], in experiment [15] and in [16] was “Active” in each case. In [11], the pEC50 – broadly, the negative decadic logarithm of the EC50, by convention in mol/L – is 4.02. The inhibition result in experiment [12] is “inactive”. Also, the pIC50 (usually −log10 of the IC50, conventionally taken in molar units) in [14] is 4.10.

For the origin of these results see ChEMBL document CHEMBL3286371, “wALADin benzimidazoles differentially modulate the function of porphobilinogen synthase orthologs” (J Med Chem, 2014).
